These results are taken from ChEMBL document CHEMBL1799978, “Akt-dependent anabolic activity of natural and synthetic brassinosteroids in rat skeletal muscle cells” (J Med Chem, 2011).

Data set [1] has as its system L6. As to the kind of experiment: Cytotoxicity against rat L6 cells up to 30 uM after 24 hrs by MTT assay. It is filed as cell-based. As to conditions: l6, 24 h. In a few lines:
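Fully differentiated L6 myotubes (myoblasts fused after 7–9 d in 2% serum) treated with compounds up to 30 μM against 0.1% ethanol vehicle. Viability by MTT assay in triplicate, read at 550 nm, alongside cytological observation.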
On the technique in general: Tetrazolium dyes change colour on reduction, which living cells bring about.

Data set [2] deals with L6. As to the kind of experiment: Activation of Akt phosphorylation at Ser473 in rat L6 cells at 10 uM after 1 hr by Western blot analysis. The class given is cell-based. In a few lines: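 Differentiated L6 myotubes exposed to 10 μM compound for 1 h; IGF-1 6.5 nM for 10 min served as positive control. Lysis in ice-cold RIPA with 10 mM NaF, 2 mM orthovanadate, 1 mM PMSF and protease inhibitors, spun 12,000 g 20 min 4°C. Lysates normalized to 50 μg soluble protein, immunoblotted for phospho-Akt (Ser473); stripped blots reprobed for total Akt as loading control; ECL detection.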
(Immunoblotting shows a protein as a band on a membrane.)

Data set [3] has as its system L6. The data set is described as follows: Increase in protein synthesis in rat L6 cells assessed as [3H]-phenylalanine incorporation at 10 uM after 4 hrs by scintillation counting relative to control. It is filed as functional. In short, it runs like this:
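L6 myotubes (differentiated in 2% serum) washed with serum-free DMEM. Incubated 4 h with 0.5 μCi/mL [3H]-phenylalanine plus vehicle (0.1% ethanol), compound (0.3–30 μM, or 10 μM), or 6.5 nM IGF-1. Protein precipitated with 5% TCA, dissolved in 0.5 N NaOH, scintillation-counted, normalized to mg protein (BCA). Triplicate; ANOVA/Dunnett.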

The subject of data set [4] is L6. As to the kind of experiment: Decrease in protein degradation in rat L6 cells assessed as release of acid-soluble [3H]-phenylalanine into the media normalized by total protein at 10 uM after 4 hrs by scintillation counting relative to control. More on the design: scale not given: the % may be the effect or the level left. It is filed as functional. In short, it runs like this: (§1)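 L6 myoblasts differentiated 7–9 d in 2% serum into myotubes. Proteins labelled 16 h with 1.5 μCi/mL [3H]-phenylalanine, then washed. Cells treated 4 h in serum-free medium with vehicle (0.1% ethanol), compound (0.3–30 μM; single-point screen 10 μM), or 10 nM insulin. Medium TCA-precipitated and released [3H]-phenylalanine counted, normalized to mg cell protein (BCA). Triplicate; one-way ANOVA with Dunnett's test.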

Data set [5] concerns NIH3T3. The data set is described as follows: Cytotoxicity against mouse NIH/3T3 cells after 24 hrs by MTT assay. It is filed as cell-based. As to conditions: NIH3T3, 24 h. In short, it runs like this:
(§2)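 NIH-3T3 murine fibroblasts grown in DMEM with 10% FBS at 37°C in 5% CO2. Exposed to 0.3–30 μM for 24 h at 37 °C. MTT read at 550 nm. Absorbance expressed relative to vehicle control cells (taken as 100% proliferation). n=6 from repeated experiments.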

Data set [6] concerns NIH3T3. As to the kind of experiment: Cytotoxicity against mouse NIH/3T3 cells at 0.3 to 30 uM after 24 hrs by MTT assay. It is filed as cell-based. As to conditions: nih3t3, 24 h. In a few lines:
as §2

Data set [7] concerns Rattus norvegicus. As to the kind of experiment: Anabolic effect in Wistar rat assessed as increase in limb grip strength at 60 mg/kg, po qd for 24 days. It is filed as functional, organism-based. On the set-up: dose 60 mg/kg.
The test system of data set [8] is Rattus norvegicus. The data set is described as follows: Induction of Myog mRNA expression in Wistar rat at 60 mg/kg, po qd for 24 days by RT-PCR analysis relative to control. The class given is functional. In a few lines:
(§3)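 Gastrocnemius muscle from male Wistar rats dosed orally with 60 mg/kg daily for 24 d, or vehicle. Conventional RT-PCR on individual muscle samples (n=5 per group), duplicate determinations. Compared with control by Student t test.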

In data set [9] the test system is Rattus norvegicus. The data set is described as follows: Effect on Eif2b1 gene expression in Wistar rat at 60 mg/kg, po qd for 24 days by PCR analysis relative to control. It is filed as functional, organism-based. On the set-up: dose 60 mg/kg. In short, it runs like this:
(§4)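 Male Wistar rats gavaged daily 24 d with 60 mg/kg or vehicle (5% DMSO in corn oil). RNA from pooled (n=5) frozen gastrocnemius samples run on a rat insulin signaling PCR array (84 genes). Fold change computed as 2^(-ΔCt), with a 4-fold threshold.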

Data set [10] deals with Rattus norvegicus. As to the kind of experiment: Induction of Myf5 mRNA expression in Wistar rat at 60 mg/kg, po qd for 24 days by RT-PCR analysis relative to control. The class given is functional. In a few lines: as §3
Data set [11] concerns Rattus norvegicus. The data set is described as follows: Induction of Myod1 mRNA expression in Wistar rat at 60 mg/kg, po qd for 24 days by RT-PCR analysis relative to control. The class given is functional. In short, it runs like this: as §3
Data set [12] deals with Rattus norvegicus. As to the kind of experiment: Induction of Myf6 mRNA expression in Wistar rat at 60 mg/kg, po qd for 24 days by RT-PCR analysis relative to control. It is filed as functional. In short, it runs like this: as §3
In data set [13] the test system is Rattus norvegicus. The data set is described as follows: Upregulation of Srebf1 gene expression in Wistar rat at 60 mg/kg, po qd for 24 days by PCR analysis relative to control. The class given is functional. In a few lines:
as §4

For data set [14], the system named is L6. As to the kind of experiment: Decrease in protein degradation in rat L6 cells assessed as release of acid-soluble [3H]-phenylalanine into the media normalized by total protein at 1 uM after 4 hrs by scintillation counting relative to control. It is filed as functional. On the set-up: scale not given: the % may be the effect or the level left. In a few lines: as §1

Data set [15] relates to Rattus norvegicus. The data set is described as follows: Upregulation of Adar1d gene expression in Wistar rat at 60 mg/kg, po qd for 24 days by PCR analysis relative to control. It is filed as functional. In short, it runs like this: as §4
For data set [16], the system named is Rattus norvegicus. As to the kind of experiment: Upregulation of Fbp2 gene expression in Wistar rat at 60 mg/kg, po qd for 24 days by PCR analysis relative to control. The class given is functional. In short, it runs like this: as §4
In data set [17] the test system is Rattus norvegicus. As to the kind of experiment: Anabolic effect in Wistar rat assessed as increase in lean body mass at 60 mg/kg, po qd for 24 days. It is filed as functional.
For data set [18], the system named is L6. As to the kind of experiment: Decrease in protein degradation in rat L6 cells assessed as release of acid-soluble [3H]-phenylalanine into the media normalized by total protein at 0.3 to 20 uM after 4 hrs by scintillation counting relative to control. It is filed as functional, cell-based. In a few lines:
as §1

The subject of data set [19] is Rattus norvegicus. As to the kind of experiment: Upregulation of Igfbp1 gene expression in Wistar rat at 60 mg/kg, po qd for 24 days by PCR analysis relative to control. The class given is functional. In short, it runs like this:
as §4

Data set [20] deals with L6. The data set is described as follows: Increase in protein synthesis in rat L6 cells assessed as [3H]-phenylalanine incorporation at 0.3 to 30 uM after 4 hrs by scintillation counting relative to control.
In data set [21] the test system is Rattus norvegicus. The data set is described as follows: Upregulation of Igf2 gene expression in Wistar rat at 60 mg/kg, po qd for 24 days by PCR analysis relative to control. It is filed as functional. In a few lines: as §3

Active and inactive are the calls of the source.

On to `CC(C)[C@@H](C)[C@H](O)[C@@H](O)[C@@H](C)[C@H]1CC[C@H]2[C@@H]3COC(=O)[C@H]4C[C@H](O)[C@H](O)C[C@]4(C)[C@H]3CC[C@]12C`, for which the Activity entry was “Non-toxic” in the data set with L6 [1], 4% in the data set on L6 [3] and -6% in the data set on L6 [4]. Besides, in the data set on L6 [2], the outcome was Active.
Take `CC[C@@H](C(C)C)[C@H](O)[C@@H](O)[C@@H](C)[C@H]1CC[C@H]2[C@@H]3CC(=O)N[C@H]4C[C@H](O)[C@H](O)C[C@]4(C)[C@H]3CC[C@]12C`: the Activity result in the data set on L6 [1] is given as “Non-toxic”; in the data set on L6 [3] it was 3%; in the data set with L6 [4] it was -14%. Also, the outcome in the data set with L6 [2] was Active.
As for `CC[C@@H](C(C)C)[C@H](O)[C@@H](O)[C@@H](C)[C@H]1CC[C@H]2[C@@H]3CNC(=O)[C@H]4C[C@H](O)[C@H](O)C[C@]4(C)[C@H]3CC[C@]12C`, the Activity entry is reported as “Non-toxic” in the data set with L6 [1], 21% with L6 [3] and -1% with L6 [4]. For the same compound, the outcome in the data set on L6 [2] was Active. In the data set with NIH3T3 [5], the IC50 amounted to 12.5 µM.
As for `CC[C@@H](C(C)C)[C@H](O)[C@@H](O)[C@@H](C)[C@H]1CC[C@H]2[C@@H]3CC(=O)[C@H]4C[C@H](F)CC[C@]4(C)[C@H]3CC[C@]12C`, the Activity result in the data set with L6 [1] is “Non-toxic”; in the data set on NIH3T3 [6], “Toxic”; in the data set with L6 [3], 23%; with L6 [4], -16%. In addition, the result in the data set with L6 [2] was Active.
Taken in the same sequence, the figures for `CC[C@H](C(C)C)[C@H](O)[C@@H](O)[C@@H](C)[C@H]1CC[C@H]2[C@@H]3COC(=O)[C@H]4C[C@H](F)CC[C@]4(C)[C@H]3CC[C@]12C` were “Non-toxic”, “Toxic”, 25%, -21% and “Active”.
With `CC[C@@H](C(C)C)[C@@H](O)[C@H](O)[C@@H](C)[C@H]1CC[C@H]2[C@@H]3COC(=O)[C@H]4C[C@H](O)[C@H](O)C[C@]4(C)[C@H]3CC[C@]12C`, the Activity result in the data set on L6 [1] is “Non-toxic”; in the data set on L6 [3], 13%; in the data set with L6 [4], -15%. For the same compound, the result with L6 [2] was Active.
As to `CC[C@@H](C(C)C)[C@H](O)[C@@H](O)[C@@H](C)[C@H]1CC[C@H]2[C@@H]3COC(=O)[C@H]4C[C@H](O)[C@H](O)C[C@]4(C)[C@H]3CC[C@]12C`, the Activity entry was “Non-toxic” with L6 [1]; “Non-toxic” in the data set on NIH3T3 [6]; 37% in the data set with L6 [3]; 8.2% in the data set on L6 [14]; -24% with L6 [4]; 14.2% with Rattus norvegicus [17]. Besides, the Activity entry was “Dose-dependent effect” in the data set on L6 [18] and 36.9% with L6 [20]. Moreover, the result with Rattus norvegicus [7] and in the data set on L6 [2] was Active. The “fold change (FC)” value in the data set with Rattus norvegicus [8] stood at 1.7; with Rattus norvegicus [10], 1.3; with Rattus norvegicus [11], 2.1; in the data set with Rattus norvegicus [12] it was 1.3; with Rattus norvegicus [13], 2.5; in the data set with Rattus norvegicus [15], 6.5. Further, the results for the “fold change (FC)” value in the data set on Rattus norvegicus [16], with Rattus norvegicus [19] and with Rattus norvegicus [21] were 4.5, 2.5 and 1.4, respectively. For the same compound, the result in the data set on Rattus norvegicus [9] was inactive.
On to `CC[C@@H](C(C)C)[C@H](O)[C@@H](O)[C@@H](C)[C@H]1CC[C@H]2[C@@H]3CC(=O)[C@H]4C[C@H](O)[C@H](O)C[C@]4(C)[C@H]3CC[C@]12C`, for which the Activity result is “Non-toxic” in the data set on L6 [1]; “Non-toxic” in the data set on NIH3T3 [6]; 41% in the data set on L6 [3]; 8.7% with L6 [14]; -23% with L6 [4]; “Dose-dependent effect” with L6 [18]. For the same compound, the Activity in the data set with L6 [20] amounted to 40.7%. The result with L6 [2] was Active.
As to `CC(C)[C@@H](C)[C@@H](O)[C@H](O)[C@@H](C)[C@H]1CC[C@H]2[C@@H]3COC(=O)[C@H]4C[C@H](O)[C@H](O)C[C@]4(C)[C@H]3CC[C@]12C`, the Activity entry in the data set on L6 [1] is “Non-toxic”; with L6 [3], 12%; in the data set with L6 [4], -7%. Also, the result in the data set with L6 [2] was Active.

One may read the IC50 as the concentration needed to halve the response being measured.
